PRMT1 inh: PRMT1 methyltransferase inhibitors, primary screen, biochemical, fluorescence polarization. AID 652257, 2013. recombinant PRMT1, activity-based probe fluorescence polarization. inhibition, % at 2.79 µM. 370,000 tested, 1.3% active;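 active = inhibition above about 21% made by adding two undisclosed values, limit read from the data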
SIAE inh: human SIAE inhibitors, primary screen, biochemical, fluorescence polarization, FP-Rh probe, 1536-well HTS; 370,000 tested, 0.69% active; inhibition, % at 9.66 µM; Sialate O-acetylesterase (Homo sapiens), Q9HAT2; SIAE FP-Rh probe binding;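 active = inhibition above a cutoff: mean of compounds within the control limits plus 3 SD of those, cut at about 17% in these data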
JMJD2C inh: inhibitors of GASC-1 histone demethylase, primary screen, biochemical, fluorescence, DELFIA europium; AID 2099, 2009; Lysine-specific demethylase 4C (Homo sapiens), Q9H3R0; GST-JMJD2C(1-420) H3K9me3 demethylation; 330,000 tested, 0.069% active; inhibition, % at 2.35 µM;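 active = more than half of a compound's replicate wells show inhibition beyond 50%, single wells judged on their own value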;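 also: signal counts dimethyl H3K9 product captured on neutravidin plate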
Target sequence (Q9H3R0 1-420 limits assumed): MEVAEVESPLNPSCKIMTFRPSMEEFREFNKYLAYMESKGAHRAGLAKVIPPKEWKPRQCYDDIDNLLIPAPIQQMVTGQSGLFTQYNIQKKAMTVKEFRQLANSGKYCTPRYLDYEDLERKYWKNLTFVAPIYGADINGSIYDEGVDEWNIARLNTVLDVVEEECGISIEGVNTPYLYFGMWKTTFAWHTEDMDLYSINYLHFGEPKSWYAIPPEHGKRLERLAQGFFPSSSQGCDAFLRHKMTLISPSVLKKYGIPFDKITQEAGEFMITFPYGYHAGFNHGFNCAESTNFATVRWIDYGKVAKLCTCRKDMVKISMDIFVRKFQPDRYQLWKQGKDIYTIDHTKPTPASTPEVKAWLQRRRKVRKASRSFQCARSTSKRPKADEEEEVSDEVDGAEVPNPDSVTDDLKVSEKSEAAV
ABHD4 inh: ABHD4 inhibitors, primary screen, biochemical, fluorescence polarization, mouse; inhibition, % at 8.92 µM; (Lyso)-N-acylphosphatidylethanolamine lipase (Mus musculus), Q8VD66; 370,000 tested, 0.54% active; purified mABHD4, FP-Rh probe fluorescence polarization;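 active = inhibition exceeding the mean over every tested compound plus 3 SD, cut at about 30% in these data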
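Test system: mouse ABHD4 enzyme, wild type. Reagent: FP-Rh fluorescent activity-based probe, added after compound pre-incubation. Timing: pre-incubation 45 min, probe exposure 60 min, at 25 °C. Technique: FP readout, ex 525 nm / em 598 nm. Benchmarks: high control S159A mutant with DMSO, low control median of compound wells.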
HTRA1 inh: HTRA1 serine protease inhibitors, primary screen, biochemical, fluorescence polarization, HTS | recombinant HTRA1, FP-rhodamine activity-based probe | inhibition, % at 5.96 µM | 340,000 tested, 0.5% active | AID 504803, 2011; in the data active = inhibition above about 36%
HTRA1 inh conf: HTRA1 protease inhibitors, retest, confirmation, biochemical, fluorescence polarization | 1,600 tested, 66% active | shares compounds with HTRA1 inh | inhibition, % at 5.96 µM | recombinant HTRA1, FP-rhodamine activity-based probe;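 active = mean inhibition over three repeats above a set limit taken from the earlier primary screen, cut at about 37% in these data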;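 also: inhibitors block probe binding so polarization drops and inhibition rises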
PRMT1 inh conf: PRMT1 methyltransferase inhibitors, confirmation, biochemical, fluorescence polarization, triplicate; inhibition, % at 2.79 µM; 3,300 tested, 42% active; shares compounds with PRMT1 inh; recombinant His-PRMT1, activity-based probe fluorescence polarization;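 active = mean inhibition across replicates above the hit cutoff derived for the earlier primary screen, cut at about 22% in these data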
mABHD4 conf: ABHD4 inhibitors, retest, confirmation, biochemical, fluorescence polarization, mouse | inhibition, % at 8.92 µM | AID 720658, 2013 | 1,800 tested, 55% active | shares compounds with ABHD4 inh | purified mABHD4, FP-Rh probe fluorescence polarization;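 active = mean inhibition across replicates above the hit cutoff set in the primary screen, cut at about 30% in these data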
SIAE inh conf: human SIAE inhibitors, retest, confirmation, biochemical, fluorescence polarization, FP-Rh probe, triplicate; inhibition, % at 9.66 µM; 2,300 tested, 13% active; AID 1117263, 2014; shares compounds with SIAE inh; SIAE FP-Rh activity-based probe;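 active = mean inhibition of the replicates above the hit cutoff set in the primary screen, cut at about 17% in these data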;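 also: inhibitors lower polarization as more probe stays unbound to SIAE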
Numbers stand for hits; - = inactive; . = not tested or not shown. Only some compounds are listed: those with a hit (about 2.4% of all), similar ones and a draw of the others.

SMILES | PRMT1 inh | SIAE inh | JMJD2C inh | ABHD4 inh | HTRA1 inh | PRMT1 inh conf | others
Nc1cnccc1C(=O)O | 71 | 20 | - | 86 | - | - | mABHD4 conf=-;SIAE inh conf=-
Cc1cccc(NC(=O)CN2CCN(C(=O)CNC(=O)c3ccc(-c4ccccc4)cc3)CC2)c1C | - | - | . | - | - | .
Cc1ccsc1C(=O)OCc1nc2ccsc2c(=O)[nH]1 | - | - | - | - | - | .
CN(C)S(=O)(=O)c1cccc(NC(=S)N/N=C/c2ccc(O)c(O)c2O)c1 | 36.5 | 35.2 | - | 32.0 | 44.8 | 84.1 | HTRA1 inh conf=49.4;mABHD4 conf=81.9;SIAE inh conf=27.4
CC1=C(C(=O)NCc2ccc3c(c2)OCO3)C2(CCC(C)CC2)OC1=O (stereo not drawn) | - | - | - | - | - | .
O=C(NCC(c1ccco1)N1CCCCC1)c1ccc(COc2ccc(Cl)cc2)cc1 (stereo not drawn) | - | - | . | - | - | .
Cc1cc2cc(CNC(=O)Nc3cccc(Cl)c3)ccc2n1C | - | 26.1 | - | 46.1 | 39.5 | . | HTRA1 inh conf=-;mABHD4 conf=-;SIAE inh conf=-
c1ccc(-c2ccc(C3=Nn4c(nnc4-c4ccncc4)SC3)cc2)cc1 | - | - | . | - | . | .
N=C(N)SCc1cn(-c2ccccc2)nc1-c1ccc(Br)cc1 | - | - | - | 36.0 | - | . | mABHD4 conf=60.4
CCOc1c(Cl)cc(CNc2ccc(N3CCCC3)cc2)cc1OC | - | 20.8 | - | - | 50.4 | . | HTRA1 inh conf=-;SIAE inh conf=-
COc1ccc(O)c(/C=N/NC(=S)Nc2cccc(S(=O)(=O)N(C)C)c2)c1 | - | 32.7 | - | - | 38.4 | . | HTRA1 inh conf=-;SIAE inh conf=-
CC(C)CNS(=O)(=O)/C=C/c1ccc(F)cc1CNC(=O)OC(C)(C)C | - | - | . | - | . | .
COc1ccc(N2CCN(C(=O)CCc3c[nH]c4ccccc34)CC2)cc1 | - | - | - | - | - | .
Cc1cc(N)ccc1-n1c(C)ccc1C | - | 53.6 | - | 147.2 | 101.5 | . | HTRA1 inh conf=-;SIAE inh conf=-
Fc1ccc(C2=NN(c3ccccc3)C(c3ccco3)C2)cc1 (stereo not drawn) | - | - | - | - | - | .
Cc1ccc2cc(CN(Cc3ccc4c(c3)OCO4)Cc3nnnn3Cc3ccco3)c(=O)[nH]c2c1C | 61 | - | - | - | - | -
CCCCNC(=O)CCC(=O)Nc1ccc2nc(N3CCCCC3)cc(C)c2c1 | - | - | - | - | - | .
O=C(CSC1=NCCN1)Nc1cccc(C(F)(F)F)c1 | 52.1 | - | - | - | - | 35.0
Cc1csc(=O)n1CCC(=O)OCC(=O)Nc1cc([N+](=O)[O-])ccc1Cl | - | - | - | 56 | - | . | mABHD4 conf=-
O=C(O)c1ccc(N/N=C/c2ccc(-c3cccc(Cl)c3)o2)cc1 | - | - | - | 50 | - | . | mABHD4 conf=65
CCOC(=O)CC(=O)CSc1nccc(-c2cccnc2)n1 | 38 | - | - | - | - | -
O=[N+]([O-])c1ccc(C=NNc2ccc(S(=O)(=O)O)cc2)cc1 | - | - | . | 33 | - | . | mABHD4 conf=50
Nc1ncnc2oc(-c3ccco3)c(-c3ccco3)c12 | 60.5 | 35.5 | - | 34.1 | - | . | mABHD4 conf=-
CC(C)CN1C(=O)[C@]2(CC(=O)N(C)C2c2ccccc2)c2cc(-n3cc(CCc4ccccc4)nn3)ccc21 (stereo partly drawn) | - | - | . | - | . | .
CC(C)(c1ccccc1)c1ccc(OCC(O)CNC2CCN(Cc3ccccc3)CC2)cc1 (stereo not drawn) | - | - | - | 32 | - | . | mABHD4 conf=36
SMILES | PRMT1 inh | SIAE inh | JMJD2C inh | ABHD4 inh | HTRA1 inh | PRMT1 inh conf | others
Cc1cc(=O)oc2c(O)c(O)ccc12 | - | - | . | 30 | - | . | mABHD4 conf=-
Cc1ccc(-c2nc3cnccn3c2Nc2ccccc2)o1 | 66.8 | - | - | - | - | -
O=[N+]([O-])c1ccc(/C=N/Nc2nc(N3CCCCC3)nc(N3CCCCC3)n2)o1 | - | - | - | 54 | - | . | mABHD4 conf=55
Cc1ccccc1N1C(=O)c2cccc3c(N(C)CCO)ccc(c23)C1=O | 71 | - | - | - | - | 63
COc1ccc(S(=O)(=O)N/N=C(/C)c2ccncc2)c(OC)c1 | - | - | - | 71 | - | . | mABHD4 conf=-
CCCCCCCCN1C(=O)[C@@H](CC(=O)NCC23CC4CC(CC(C4)C2)C3)C[C@@]2(C(=O)OC)C1=C[C@H](C1CCCC1)O[C@@H]2C | - | - | . | - | . | .
C[C@@H]1CN([C@H](C)CO)S(=O)(=O)c2ccc(C#CC3CCCC3)cc2O[C@H]1CN(C)C(=O)Cc1ccccc1 | - | - | . | - | - | .
CN1C(=O)NC(c2ccccc2[N+](=O)[O-])C2=C1CCCC2=O (stereo not drawn) | 36.3 | 54.0 | - | 88.7 | 77.1 | . | HTRA1 inh conf=43.7;mABHD4 conf=56.0;SIAE inh conf=79.8
Cc1cc2c(N)cccc2nn1 | 43.7 | 142.2 | - | 167.8 | 100.7 | . | HTRA1 inh conf=-;mABHD4 conf=116.4;SIAE inh conf=65.1
CN(CCC#N)C(=O)COC(=O)c1c2c(nc3ccccc13)/C(=C\c1ccco1)CC2 | 32 | 19 | . | 45 | - | - | mABHD4 conf=-;SIAE inh conf=-
O=C(CC1SC(=O)N(c2ccccc2)C1=O)Nc1ccccc1 (stereo not drawn) | 81 | 26 | - | - | - | 93 | SIAE inh conf=-
Cc1cc(/C=C(\C#N)C(=O)Nc2ccccc2)c(C)n1-c1cccnc1 | - | - | - | - | - | .
COCCNc1nc2c(-c3cccc(C(F)(F)F)c3)nnn2c2ccccc12 | - | - | - | - | - | .
NNC(=O)c1oc2nc(-c3cccs3)cc(-c3ccco3)c2c1N | - | 54.9 | - | - | 57.0 | . | HTRA1 inh conf=48.1;SIAE inh conf=74.7
Cc1cc(=O)oc2c(CN3CCCC3)c(O)ccc12 | - | - | - | - | - | .
Cc1ccn2c(NC3CCCCC3)c(-c3cccc(-c4cccc(Cl)c4)c3)nc2c1 | - | - | - | 38 | - | . | mABHD4 conf=54
O=C(C=Cc1ccccc1O)c1ccccc1O | - | - | . | - | - | .
